High-throughput results: PubChem BioAssay, Sanford-Burnham Center for Chemical Genomics
In the library only some 1.7% were active in any assay of this set; here they are far more common.
DNMT1 inh = human DNMT1 methyltransferase inhibitors, primary screen, biochemical, molecular beacon, fluorescence, HinP1I cleavage, uHTS. DNA (cytosine-5)-methyltransferase 1 (Homo sapiens), P26358. actives 0.83% (n = 360,000). AID 588458, 2011. inhibition (reported as % activation of signal), % at 10 µM; in the data active means inhibition above about 50%
LMPTP inh = LMPTP phosphatase inhibitors, primary screen, biochemical, fluorescence intensity, uHTS; actives 0.22% (n = 360,000); inhibition, % at 20 µM; recombinant LMPTP-A, OMFP fluorogenic substrate; AID 651560, 2012;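 active means compounds that cut the enzyme signal by at least half of the control window in the single-dose screen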
Target sequence (P24666 whole entry, looked up): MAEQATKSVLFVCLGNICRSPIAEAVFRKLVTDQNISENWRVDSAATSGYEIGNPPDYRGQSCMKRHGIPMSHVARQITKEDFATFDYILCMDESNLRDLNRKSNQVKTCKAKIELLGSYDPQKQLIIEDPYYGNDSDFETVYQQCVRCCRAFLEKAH
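Test system – LMPTP-A enzyme · Amount – LMPTP-A at 0.625 nM final in the reaction · Buffer or medium – Bis-Tris pH 6.0, DTT, detergent · Reagent – OMFP 400 µM · Doses – single 20 µM dose · Schedule – reaction 50 min, room temperature, dark · Detection – fluorescence intensity of OMFP turnover product · Evaluation – percent inhibition versus substrate-only and uninhibited controls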
STEP inh = STEP phosphatase inhibitors, primary screen, biochemical, fluorescence intensity, uHTS. Tyrosine-protein phosphatase non-receptor type 5 (Homo sapiens), P54829. recombinant STEP, OMFP fluorogenic substrate. inhibition, % at 20 µM. actives 0.25% (n = 360,000). AID 588621, 2011;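 active means inhibition at 20 µM, scaled per plate between control wells, above about 37%, limit read from the data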
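Assay system: isolated STEP enzyme. Buffer or medium: pH 6.0 Bis-Tris with DTT and Tween 20. Also added: fluorogenic phosphatase substrate OMFP at 25 µM final. Dosing: 20 µM, 1% DMSO. Timing: 20 min reaction, room temperature, in the dark. Measured by: fluorescence intensity, excitation 480 nm, emission 540 nm. Evaluation: normalized % inhibition.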
SUMO1-SIM PPI = modulators of SUMO1 protein-protein interactions, primary screen, biochemical, uHTS. Small ubiquitin-related modifier 1 (Homo sapiens), P63165. SUMO1 binding to a labelled peptide, TR-FRET, 1 h. inhibition, % at 20 µM. actives 0.33% (n = 360,000); in the data active means inhibition above about 37%
Target sequence (P63165 whole entry, looked up): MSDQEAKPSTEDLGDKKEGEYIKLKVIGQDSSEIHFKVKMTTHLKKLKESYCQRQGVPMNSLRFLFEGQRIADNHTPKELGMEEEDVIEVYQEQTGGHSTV
Scp1 inh = Scp-1 phosphatase inhibitors, primary screen, biochemical, colorimetric, uHTS | actives 0.88% (n = 340,000) | Recombinant Scp1, phosphopeptide, malachite green phosphate absorbance | Carboxy-terminal domain RNA polymerase II polypeptide A small phosphatase 1 (Homo … | inhibition, % at 20 µM;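 active means inhibition above about 50% at 20 µM, limit read from the data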
Target sequence (Q9GZU7 76-261 limits assumed): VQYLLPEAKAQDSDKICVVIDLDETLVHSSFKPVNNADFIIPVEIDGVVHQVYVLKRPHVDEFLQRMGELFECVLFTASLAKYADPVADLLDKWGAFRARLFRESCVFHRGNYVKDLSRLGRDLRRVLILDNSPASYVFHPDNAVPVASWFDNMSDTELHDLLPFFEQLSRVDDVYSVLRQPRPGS
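Incubation: 45 min enzyme reaction at room temperature / System: truncated SCP-1 phosphatase (76-261aa) / Reagent: Phospho 17-mer peptide substrate / Buffer or medium: Acidic Tris acetate buffer with magnesium and detergent / Signal: absorbance at 630 nm / Doses: one concentration, 20 µM, with 1.0% DMSO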
Scp1 confirm = Scp-1 phosphatase inhibitors, retest, confirmation, biochemical, colorimetric, single concentration; actives 61% (n = 2,500); shares compounds with Scp1 inh; inhibition, % at 20 µM; AID 540281, 2011; recombinant SCP-1 catalytic domain, phosphate release, malachite green absorbance;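 active means inhibition of at least 30% at 20 µM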
MG interference = colorimetric readout interference by compounds, confirmation, artefact control for Scp-1 inhibitor project, biochemical, single concentration | apparent inhibition (interference), % at 20 µM | Colorimetric interference counterscreen, malachite green absorbance 630 nm | 2,500 tested, under 10 active | shares compounds with Scp1 inh;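 active means inhibition of at least 30% at 20 µM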;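 further: compounds added after enzyme reaction finished so only phosphate colour detection is probed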
Scp-1 Tm shift = Scp-1 binding by thermal shift, confirmation, orthogonal assay for Scp-1 inhibitor project, biophysical, differential scanning fluorimetry; Recombinant SCP1, Sypro Orange thermal shift Tm; AID 540329, 2011; shares compounds with Scp1 inh; actives 25% (n = 1,500); thermal shift relative to vanadate control, % at 40 µM;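 active means substances whose mean melting-temperature shift, as a percentage of the reference inhibitor's shift, reaches about 5.3%, limit read from the data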
Beacon interf DR = spectral interference with molecular beacon fluorescence, dose response, artefact control for DNMT1 inhibitor project, biochemical, fluorescent molecular beacon. shares compounds with DNMT1 inh. spectral interference counter-screen. IC50, µM. 200 tested, under 10 active
DNMT1 inh conf = DNMT1 methyltransferase inhibitor retest, confirmation, biochemical, molecular beacon, fluorescence, single concentration; shares compounds with DNMT1 inh; DNMT1 molecular beacon HinP1I cleavage; inhibition, % at 10 µM; actives 8% (n = 2,300); AID 602385, 2012;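 active means average inhibition of at least 30% in the single-concentration confirmation test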
DNMT1 interf = counter-screen for DNMT1 inhibitors: spectral interference. shares compounds with DNMT1 inh. DNMT1 molecular beacon spectral interference counterscreen, fluorescence 485/520. actives 1% (n = 2,300). AID 602387. activation (fluorescence interference), % at 10 µM;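 active means activation of at least 30% at 10 µM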;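 further: DNMT1 catalytic domain with a HinP1I cleavage step and a FAM/dabcyl DNA beacon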
STEP inh conf = STEP phosphatase inhibitor hit confirmation, biochemical, fluorescence intensity, single concentration; shares compounds with STEP inh; recombinant STEP, OMFP fluorogenic substrate; inhibition, % at 20 µM; actives 32% (n = 520); AID 623866, 2012
Hits are given with their value; n = inactive; x = not tested or not shown. Unless noted, how the calls were made is not given here.

SMILES | DNMT1 inh | LMPTP inh | STEP inh | SUMO1-SIM PPI | Scp1 inh | Scp1 confirm | MG interference | Scp-1 Tm shift | STEP inh conf | others
O=C(N/N=C/C=C/c1ccc([N+](=O)[O-])cc1)c1cccs1 | 96.9 | 87.1 | 96.3 | n | 101.5 | 91.2 | n | 6.4 | n | DNMT1 inh conf=n;DNMT1 interf=n
O=C(O)c1ccc(Cl)c(S(=O)(=O)Nc2ccc(OCc3ccccc3)cc2)c1 | n | n | n | n | n | x | x | x | x
O=C(CCc1ccccc1)NNC(=O)c1ccc(NC(=O)c2ccccc2)cc1 | n | 60.7 | 41.7 | n | 57.3 | 73.9 | n | n | 95.4
O=C1Nc2ccc3sc4ccccc4c3c2C1=O | n | 76.7 | 95.7 | 55.2 | 93.0 | 78.5 | n | 8.0 | 52.9
N=C1S/C(=C\c2ccc(O)cc2)C(=O)N1c1ccc(F)cc1 | n | 69.1 | 78.5 | n | 77.5 | 51.9 | n | 18.6 | 12.1
O=[N+]([O-])c1ccc(/C=N/n2c(-c3cccnc3)n[nH]c2=S)cc1 | n | n | 55.7 | n | 60.0 | 51.9 | n | n | n
O=C(O)C(Cc1ccccc1N(CCO)CCO)N1C(=O)c2ccccc2C1=O (stereo unspecified) | n | n | n | n | n | x | x | x | x
CC(COc1ccc(C(C)C)cc1)NC(=O)c1ccc(Br)o1 (stereo unspecified) | n | n | n | n | x | x | x | x | x
CCOc1ccc(C(=O)Nc2ccc(NC(=O)c3ccccc3)c(C)c2)cc1[N+](=O)[O-] | n | n | 43.5 | n | 77.8 | 59.5 | n | n | n
O=C(NNC(=O)c1cc2cc3ccccc3nc2s1)c1ccc(F)cc1 | n | n | 97.3 | n | 104.6 | 67.5 | n | n | n
O=C(NNC(=O)c1cc2cc3ccccc3nc2s1)c1cccc(Cl)c1 | 78.4 | 62.9 | 97.4 | n | 98.1 | 72.6 | n | n | n | DNMT1 inh conf=n;DNMT1 interf=n
CC1=C(C(=O)N2CCOCC2)CC(CC(=O)NCc2cccc3ccccc23)C(=O)N1Cc1ccc(C(C)(C)C)cc1 (stereo unspecified) | n | n | n | n | x | x | x | x | x
COc1ccc(/C=N/N=C2/NC(=O)C(CC(=O)O)S2)cc1OCc1ccc(Cl)cc1Cl (stereo unspecified) | n | n | 79.8 | n | 66.3 | 79.2 | n | n | 34.7
O=CC(O)C1OC(=O)C(O)C1O (stereo unspecified) | 89.8 | n | n | n | 63.6 | 43.1 | n | n | x | Beacon interf DR=n;DNMT1 inh conf=44.2;DNMT1 interf=n
O=C(/C=C/c1cccc([N+](=O)[O-])c1)Nc1ccc(NC(=O)c2cccs2)cc1 | n | 56.2 | 45.3 | n | 74.5 | 73.9 | n | 15.5 | n
CCCCc1ncc(CN2CCN(Cc3ccc(C)cc3)C(CCO)C2)[nH]1 (stereo unspecified) | n | n | n | n | n | x | x | x | x
CC1CCCCC1NC(=O)c1ccc(S(=O)(=O)NCC2CCCO2)cc1 (stereo unspecified) | n | n | n | n | n | x | x | x | x
CCCCn1c(N)c(N(CC(C)C)C(=O)c2cc(-c3ccco3)nc3ccccc23)c(=O)[nH]c1=O | n | n | n | n | n | x | x | x | x
Cc1ccc(Cn2c(C(C)Nc3nc(-c4ccc(C)cc4)cs3)nc3cc(Cl)c(Cl)cc32)cc1 (stereo unspecified) | 77.6 | n | 78.1 | 110.1 | 60.8 | 55.9 | n | n | n | DNMT1 inh conf=n;DNMT1 interf=n
Cc1ccc(NC(=O)CN2C(=O)S/C(=C\c3cccn3-c3cccc(C(=O)O)c3)C2=O)cc1C | n | n | 41.5 | n | 78.7 | 80.2 | n | 11.3 | n
CCOC(=O)CN1C(=O)S/C(=C/c2ccc(OCc3ccc(C(=O)O)cc3)cc2)C1=O | n | n | 77.5 | n | 93.2 | 66.7 | n | n | 49.6
O=C(NCCc1ccccn1)C1CCCN1S(=O)(=O)c1ccc(Cl)cc1 (stereo unspecified) | n | n | n | n | n | x | x | x | x
CCc1c(C)[nH]n(-c2ccc(Oc3ccccc3)c(S(=O)(=O)O)c2)c1=O | 66.0 | n | 52.9 | n | 79.0 | 79.5 | n | n | 35.7
COc1ccc(-n2nc(C(=O)NCC(=O)Nc3ccccn3)c3ccccc3c2=O)cc1Cl | n | n | 48.1 | n | 62.5 | 42.8 | n | n | 32.4
Cc1ccc(C(=O)NNC(=O)CSc2nnc3c(n2)[nH]c2ccc(F)cc23)cc1 | 105.0 | 52.1 | 56.0 | n | 67.4 | 76.1 | n | n | n | DNMT1 inh conf=n;DNMT1 interf=n
SMILES | DNMT1 inh | LMPTP inh | STEP inh | SUMO1-SIM PPI | Scp1 inh | Scp1 confirm | MG interference | Scp-1 Tm shift | STEP inh conf | others
COCCCNC(=O)c1cc2cc(Br)ccc2oc1=O | n | n | n | n | n | x | x | x | x
CCOC(=O)C1=C(C)N=c2s/c(=C\c3ccc(OCC(=O)O)cc3)c(=O)n2C1c1ccccc1 (stereo unspecified) | n | n | n | n | n | x | x | x | x
CC(=O)Oc1ccc(/C=N\NC(=O)c2cc3c(ccc4ccccc43)o2)cc1 | n | n | 90.1 | n | 91.6 | 68.8 | n | n | n
COc1ccc(-c2nc(CS(=O)CC(=O)N3CCOCC3)c(C)o2)cc1OC (stereo unspecified) | n | n | n | n | n | x | x | x | x
CC(=O)Nc1ccc(S(=O)(=O)NCC(C)NS(=O)(=O)c2ccc(NC(C)=O)cc2)cc1 (stereo unspecified) | n | n | n | n | n | x | x | x | x
CC1CN(c2ccccn2)C(C)CN1C(=S)Nc1ccccc1 (stereo unspecified) | n | n | n | n | n | x | x | x | x
Cn1c2ccccc2c(=O)c2c(=O)n(C3CCCCCC3)c(C3CCCCC3)nc21 | 67.7 | n | 60.0 | n | 96.9 | n | n | x | n | DNMT1 inh conf=n;DNMT1 interf=n
